GI50, LC50 and TGI data for eleven molecules are collected here from ChEMBL document CHEMBL3593171, “Characterization of l-Digitoxosyl-phenanthroviridin from Streptomyces venezuelae ISP5230” (2015).

Structures are written as SMILES.

A short description of the assay: Cytotoxicity against human NCI60 cells by NCI protocol based assay. The assay is classed as functional. In short, it runs like this: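 NCI-60 human tumour cell line panel run per the NCI protocol, with ethanol used as solvent in place of DMSO. Single-dose screen at 10 μM first, then five-dose assay from 10 nM to 100 μM at log10 intervals. Percent growth was plotted against concentration for each cell line, and GI50, TGI and LC50 were calculated from the dose–response curves.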

By GI50 is commonly meant the concentration giving 50% growth inhibition. The term LC50 denotes the concentration that kills 50% of the test population. The low end stands for a more lethal substance, the high end for a less lethal substance. In general, TGI refers to the concentration at which net growth stops. A high value points to less potent growth arrest. Turning to `Cc1cc(O)c2c(c1)[C@@H]1OC(=O)[C@H]([C@H](C)O)N1C1=C2C(=O)c2cccc(O[C@H]3C[C@@H](O)[C@@H](O)[C@H](C)O3)c2C1=O` [JADOMYCIN T], growth was halved (GI50) at 1.35 µM, the LC50 was determined as 6.5 µM and the TGI amounted to 3.02 µM.
For `Cc1cc(O)c2c(c1)[C@@H]1OC(=O)CN1C1=C2C(=O)c2cccc(O[C@H]3C[C@@H](O)[C@@H](O)[C@H](C)O3)c2C1=O` [JADOMYCIN G], the GI50 was 1.68 µM, the LC50 came out at 38.5 µM and net growth stopped (TGI) at 9.6 µM.
For `CC(=O)O[C@@H]1[C@@H](OC(C)=O)[C@H](C)O[C@H](n2cc(COC[C@H]3C(=O)OC4c5cc(C)cc(O)c5C5=C(C(=O)c6c(O[C@H]7C[C@@H](O)[C@@H](O)[C@H](C)O7)cccc6C5=O)N43)nn2)[C@@H]1OC(C)=O` (stereo partly drawn), in that order: 3.1 µM, 9.8 µM and 6.3 µM.
For `Cc1cc(O)c2c(c1)[C@@H]1OC(=O)[C@H](CC(C)C)N1C1=C2C(=O)c2cccc(O[C@H]3C[C@@H](O)[C@@H](O)[C@H](C)O3)c2C1=O` [JADOMYCIN L], in that order: 1.82 µM, 9.3 µM and 4.1 µM.
The corresponding values for `Cc1cc(O)c2c(c1)C1OC(=O)[C@H](COCc3cn(Cc4ccccc4)nn3)N1C1=C2C(=O)c2cccc(O[C@H]3C[C@@H](O)[C@@H](O)[C@H](C)O3)c2C1=O` (stereo partly drawn) are 6.1 µM, 14.9 µM and 11.9 µM.
The molecule `CCCC1C(=O)OC2c3cc(C)cc(O)c3C3=C(C(=O)c4c(O[C@H]5C[C@@H](O)[C@@H](O)[C@H](C)O5)cccc4C3=O)N12` (stereo partly drawn) displayed a GI50 of 4.79 µM, an LC50 of 19 µM and a TGI of 10 µM.
For `CC(=O)O[C@@H]1[C@@H](OC(C)=O)[C@H](C)O[C@@H](n2cc(COC[C@H]3C(=O)OC4c5cc(C)cc(O)c5C5=C(C(=O)c6c(O[C@H]7C[C@@H](O)[C@@H](O)[C@H](C)O7)cccc6C5=O)N43)nn2)[C@@H]1OC(C)=O` (stereo partly drawn), in that order: 3.1 µM, 11.6 µM and 6.8 µM.
For `CCCCC1C(=O)OC2c3cc(C)cc(O)c3C3=C(C(=O)c4c(O[C@H]5C[C@@H](O)[C@@H](O)[C@H](C)O5)cccc4C3=O)N12` (stereo partly drawn), in that order: 3.89 µM, 18 µM and 8.7 µM.
For `Cc1cc(O)c2c3c(ncc2c1)C(=O)c1c(O[C@H]2C[C@@H](O)[C@@H](O)[C@H](C)O2)cccc1C3=O`, in that order: 2.14 µM, 18.2 µM and 5.75 µM.
The molecule `CC(=O)O[C@H]1O[C@@H](n2cc(COC[C@H]3C(=O)OC4c5cc(C)cc(O)c5C5=C(C(=O)c6c(O[C@H]7C[C@@H](O)[C@@H](O)[C@H](C)O7)cccc6C5=O)N43)nn2)[C@@H](OC(C)=O)[C@@H](OC(C)=O)[C@@H]1OC(C)=O` (stereo partly drawn) yielded a GI50 of 3.5 µM, an LC50 of 11.8 µM and a TGI of 7.2 µM.
In the case of `CC(=O)OC[C@@H]1O[C@@H](n2cc(COC[C@H]3C(=O)OC4c5cc(C)cc(O)c5C5=C(C(=O)c6c(O[C@H]7C[C@@H](O)[C@@H](O)[C@H](C)O7)cccc6C5=O)N43)nn2)[C@H](OC(C)=O)[C@H](OC(C)=O)[C@H]1OC(C)=O` (stereo partly drawn), it took 3.7 µM to inhibit growth by half (GI50), the LC50 is 10.9 µM and the TGI was found to be 6.6 µM.
